Screens (PubChem BioAssay)
MsrA inhibitor – bovine MsrA inhibition. purified bovine MsrA, absorbance read-out. inhibition, % at 15.5 µM. hit rate 0.75% among 360,000. AID 651718; in the data active = inhibition above about 4.5%;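 note: 0% = vehicle wells with enzyme and 100% = reference inhibitor wells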
N-glyco inh – blocks N-linked glycosylation in D54 reporter cells. reporter increase, % at 12.5 µM. hit rate 0.23% among 360,000. D54 ERlucT glycosylation luciferase reporter, 24 h; percent of 100 nM tunicamycin response. AID 588692;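 active = mean luciferase reporter signal, scaled so untreated is 0 and the glycosylation-blocking control 100, at or above a set limit in every replicate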;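 note: luciferase carries N-glycosylation sites so blocking glycosylation raises the light; 0% = median of neutral control wells and 100% = median of 100 nM tunicamycin wells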
Vif inh – inhibitors of HIV Vif; HEK293T cells, Vif self-association by quenched fluorescence, imaging, 24 h; inhibition, % at 7.49 µM; hit rate 0.35% among 340,000; in the data active = inhibition above about 50%, passing the limit was not always enough
UCH37 inh – inhibitors of human deubiquitinating enzyme UCH37 | Q9Y5K5 | purified proteasome/UCH37, Ub-AMC cleavage fluorescence | inhibition, % (no concentration beside the values) | hit rate 0.33% among 330,000;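 active = mean inhibition over replicate wells above about 20%, limit read from the data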;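 note: 0% = compound-free wells with enzyme and 100% = wells lacking proteasome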
Target sequence (Q9Y5K5 whole entry, looked up): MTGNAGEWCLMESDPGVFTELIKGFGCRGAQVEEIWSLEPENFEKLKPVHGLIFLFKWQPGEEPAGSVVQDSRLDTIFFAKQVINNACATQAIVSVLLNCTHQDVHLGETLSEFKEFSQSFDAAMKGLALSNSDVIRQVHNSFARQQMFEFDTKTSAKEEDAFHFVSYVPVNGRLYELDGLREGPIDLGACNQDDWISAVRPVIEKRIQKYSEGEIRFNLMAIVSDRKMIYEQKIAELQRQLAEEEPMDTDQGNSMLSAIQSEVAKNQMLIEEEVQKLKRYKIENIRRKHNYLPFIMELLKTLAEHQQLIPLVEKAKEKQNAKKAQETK
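Material: human UCH37 enzyme supplied as purified proteasome complex. Measure: % inhibition of Ub-AMC cleavage fluorescence. Medium: pH 7.4 Tris-HCl (50 mM) with ovalbumin, ATP-MgCl2, DTT. Times: 30 min preincubation with enzyme, 25 min cleavage at room temperature. Detection: AMC fluorescence intensity at 355/460 nm.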
aDG glyco act – alpha-DG glycosylation activation; Pro5-aDG cells, alpha-DG glycosylation AlphaScreen (IIH6); 0% Pro5, 100% B10-LARGE cell signal; activation, % at 10 µM; hit rate 0.22% among 360,000; AID 624168;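 active = activation of at least 8% versus controls, or a plate z-score of at least 8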;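 note: Pro5 are CHO cells carrying HIG-tagged alpha-DG that lacks glycosylation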
bovine MsrA act – activates bovine MsrA enzyme; purified bovine MsrA, absorbance read-out; activation, % at 10.6 µM; hit rate 0.3% among 360,000; in the data active = activation above about 7.5%;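 note: 0% = vehicle and 100% = reference activator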
aDG conf – alpha-DG glycosylation activation, confirmation. shares compounds with aDG glyco act. Pro5-aDG cells, IIH6 AlphaLISA; scaled to LARGE-overexpressing B10 cells as 100%. activation, % at 10 µM (by protocol). hit rate 17% among 600. AID 651671;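 active = activation of at least 7% in one or more replicates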;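 note: cells exposed to compound for two days before detection; 0% = DMSO-treated Pro5 cells and 100% = DMSO-treated B10-LARGE cells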
* hit, by the source's call; x = no result given. Most compounds without a hit are left out; they make up all but 1.9% or so of the library.

SMILES	MsrA inhibitor	N-glyco inh	Vif inh	UCH37 inh	aDG glyco act	bovine MsrA act	aDG conf
COC(=O)COc1ccc(S(=O)(=O)Nc2ccc(C(N)=O)cc2)cc1Cl	1	0	-9	1	77*	-4	-1
O=C(COC(=O)c1cccc(S(=O)(=O)NCc2ccccc2)c1)NC1CC1	0	3	0	1	0	-7	x
CCOC(=O)C1CCCN(S(=O)(=O)c2ccc(S(=O)(=O)N3CCCC3)cc2)C1 (configuration not stated)	0	1	-9	x	4.5*	-2	0
COc1cc(NC(=O)CNC(=O)Cn2c(C)cc3ccccc3c2=O)cc(OC)c1OC	0	0	-7	-2	3.3*	-2	0
Clc1ccccc1-c1ccc(C=Nn2cnnc2)o1	x	x	x	-13	x	x	x
COc1ccccc1C(=O)Nc1ccc2c(c1)CCCN2C(=O)c1ccccc1	1	-2	2	6	9.6*	-3	0
Cc1ccc(S(=O)(=O)N(C)C)cc1NC(=O)C1CCCCN1S(=O)(=O)c1ccccc1 (configuration not stated)	1	-2	6	0	2.9*	-9	-1
C(=NN(c1ccccc1)c1ccccc1)c1ccc(N2CCOCC2)s1	x	x	x	-3	x	x	x
CCc1nc2ccc(C(=O)NC3CCN(Cc4ccccc4)CC3)cn2c1N(C)Cc1cc2ccccc2s1	-1	-7	0	x	6.4*	-3	11*
C=C1CCC[C@]2(C)C[C@H]3OC(=O)C(CN4CC(C)OC(C)C4)[C@H]3C[C@@H]12 (some centres not stated)	-1	-9	-8	6	0	2	x
N=c1n(CC(=O)c2ccc([N+](=O)[O-])cc2)c2ccccc2n1Cc1ccccc1	0	6	12	11	1	-1	x
Oc1cccc(C=NCc2ccccc2)c1	0	x	x	2	51*	-1	-1
O=C(CSCc1cccc(Br)c1)NC1CC1	-1	0	-5	1	5.3*	-4	0
O=C(N/N=C/c1ccccc1)c1cccc2ccccc12	1	3	-1	x	0	-6	x
CC(C)(C)c1nnc(NC(=O)Nc2ccc(Cl)cc2)s1	0	-3	-17	1	2.2*	-11	0
COc1cc(C=NNc2ccc(Cl)cc2)ccc1OC(=O)c1cccs1	x	x	x	5	x	x	x
O=C(O)c1ccccc1N=Nc1ccc(O)cc1	4	-7	5	5	0	-3	x
COc1cc2[nH]c3c(=O)n4c(nc3c2cc1OC)SCCC4	1	0	16	-25	31*	0	22*
COc1ccccc1N(CN1CCCC1=O)C(=O)c1ccccc1F	1	1	4	0	0	-3	x
Cc1cccc(N2CCN(C(=O)CSCc3c(C)noc3C)CC2)c1C	x	0	-8	2	6.8*	3	2
COc1cc(N=Nc2ccc(Br)cc2)cc(C=O)c1O	0	1	-4	x	0	-4	x
COc1cc(N)c2ncsc2c1	0	2	38	0	9.7*	-6	1
Clc1ccc(-c2nc3c4ccccc4ccn3c2CC2CCCCC2)cc1	0	x	x	x	22*	-2	3
Cc1cc(C)nc(N=C(N)N2CCCCC2)n1	x	x	x	6	x	x	x
Cc1cc(NC(=O)CSc2c3c(nc4ccccc24)CCC3)no1	-1	8	-9	5	8.2*	-9	-1
SMILES	MsrA inhibitor	N-glyco inh	Vif inh	UCH37 inh	aDG glyco act	bovine MsrA act	aDG conf
CC1(C)CC(=O)C=C(c2ccccc2-c2ccc(S(C)(=O)=O)cc2)C1=O	0	1	x	x	5.6*	-1	-1
Cc1nn(C)c(C(=O)NCc2ccc(Cl)cc2)c1Cl	-1	-2	-15	2	4.9*	-4	2
CCCOc1ccc(C(=O)N(CC(C)C)c2c(N)n(Cc3ccccc3)c(=O)[nH]c2=O)cc1	0	1	-8	2	5.7*	-12	-1
O=C(NN=Cc1ccsc1)c1cc(-c2ccncc2)nc2ccccc12	x	x	x	2	x	x	x
COc1cccc(C=NNC(=O)c2csc(-n3nc(C)cc3C(F)(F)F)n2)c1	x	x	x	-6	x	x	x
CN=CC1=C(O)c2ccccc2C1=O	4	-1	1	7	0	-3	x
C[C@@]12C(=O)Nc3ccc(Cl)cc3C(=O)N1[C@H]1c3cc(Cl)ccc3OC[C@@H]1[C@@H]2c1ccccc1	1	17	1	2	0	-3	x
COc1ccc(-c2[nH]ncc2CN2CCCC(C(=O)c3cccc(OC)c3)C2)cc1 (configuration not stated)	1	0	20	-2	0	-4	x
CCOC(=O)Nc1ccc2c(COC(=O)CN(C)S(=O)(=O)c3ccc(C)cc3)cc(=O)oc2c1	-1	1	-2	-115	0	-7	x
ON=Cc1ccccc1OCc1ccccc1F	x	x	x	3	x	x	x
Cn1c(-c2ccccc2)cc2ccccc21	1	-4	-8	-2	0	-1	x
CCOC(=O)C1CCN(C(=O)c2ccc3c(=O)n4c(nc3c2)CCCCC4)CC1	0	-1	7	1	0	-1	x
COc1ccc(Cc2nc(-c3ccc(NC(=O)c4cccnc4)cc3)no2)cc1	0	-1	1	0	7.5*	-2	6.7*
O=C(CNC(=O)c1cccc(F)c1)N/N=C/c1ccc([N+](=O)[O-])s1	2	0	4	x	11*	-4	3
C=CCNC(=S)N/N=C/c1ccc(C(C)(C)C)cc1	2	-3	6	x	8.6*	0	2
O=C(c1ccccc1)c1ccc(C(=O)O)c(C(=O)O)c1	0	1	-5	0	0	-2	x
COc1ccc(C2N=C(c3ccccc3)NO2)cc1OC (configuration not stated)	-1	-2	-2	-1	2.8*	-12	0
CCN(CC)CCn1c(=N)n(CC(=O)c2ccc(C)cc2)c2ccccc21	0	-2	-29	5	3.8*	-3	11*
c1ccc(N2CCN(c3nc4ccccc4n4cnnc34)CC2)cc1	2	17	-1	-9	0	-3	x
CCCCN1CCc2c1nc1ccc(Br)cc1c2N	0	-10	-7	10	3.6*	-6	7.8*
O=C(O)c1nc(Cl)c(Cl)c(NN=Cc2ccccc2C(F)(F)F)c1Cl	x	x	x	13	x	x	x
CC[n+]1c(/C=C(\C)SC)sc2ccccc21	4	6	-7	8	0	2	x
Cc1ccccc1SCC(=O)Nc1ccc(N2CCOCC2)cc1	0	-1	-1	6	0	-5	x
Cc1cccc(N=C2NC(=O)CS2)c1	-1	0	3	2	6.4*	5	1
Cc1ccc(C(=O)ON=Cc2ccc(N3CCOCC3)c([N+](=O)[O-])c2)cc1	x	x	x	3	x	x	x
COc1cc(-c2nnc(SCC(=O)N3CCOCC3)o2)cc(OC)c1OC	-1	5	-2	0	0	-2	x
COC(=O)C1=C(C)NC(=S)NC1c1ccc(OC(=O)c2ccco2)cc1 (configuration not stated)	2	1	-1	6	5.3*	-16	2
Cc1nc(N)sc1C(=O)NN=Cc1ccco1	x	x	x	2	x	x	x
CC(CCc1oc2ccc(Br)cc2c1-c1ccc(C)o1)=NO	x	x	x	1	x	x	x
